Shown are actives, neighbours in structure and some others; about 3.6% of the full set was active somewhere.
NS3 helicase inh: HCV NS3 helicase inhibition; NS3 helicase DNA unwinding, Cy5 molecular beacon fluorescence; inhibition, % at 10.9 µM; 0.56% of 290,000 active; AID 1800;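 active = inhibition above the mean of all tested compounds plus 3 SD, set per campaign, cut at about 35% in these data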
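assay system = NS3 helicase fragment of HCV | buffer or medium = MOPS pH 6.5, MgCl2, DTT, Tween20, BSA | timing = 60 min unwinding reaction at 25 °C after ATP addition | signal = Cy5 beacon fluorescence read at start and 1 h | read-out basis = % inhibition of unwinding | control set = low DMSO, high thioflavine S at 110 µM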
FGF22 binding: binders of recombinant human FGF22 by thermal shift; SYPRO orange fluorescence; percent of sucrose octasulfate shift, DMSO zero; activity (Tm shift, normalised), % at 9.99 µM; 1.5% of 340,000 active;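 active = mean Tm shift, scaled 0 neutral to 100 positive control, at about 1.3% or above, every replicate too, limit read from the data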
Target sequence (Q9HCT0 whole entry, looked up): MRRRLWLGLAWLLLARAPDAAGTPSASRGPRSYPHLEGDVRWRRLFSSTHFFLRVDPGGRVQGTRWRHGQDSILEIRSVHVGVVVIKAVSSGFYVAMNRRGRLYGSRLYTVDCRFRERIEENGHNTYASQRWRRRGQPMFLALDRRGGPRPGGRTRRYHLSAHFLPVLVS
NR3A LBD binder: modulators (binders) of human NR3A ligand-binding domain | Tm shift relative to glycine control, % at 25 µM | NR3A LBD differential scanning fluorimetry, Tm shift; 0% = protein alone, 100% = glycine-bound protein | 2.5% of 340,000 active | AID 1259313;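 active = melting temperature shift of at least 10% of the positive control shift, at one fixed dose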
EBNA-1 inh: blocks EBNA-1 binding to DNA; AID 1950; inhibition, % at 14.8 µM; EBNA-1 DNA binding, fluorescence polarization; 0.34% of 300,000 active; in the data active = inhibition above about 28%
ZTA counter: counter-screen for EBNA-1 inhibitors: inhibitors of Epstein-Barr virus ZTA | P03206 | ZTA-DNA binding, fluorescence polarization | inhibition, % at 11 µM | 0.15% of 320,000 active | AID 2234; in the data active = inhibition above about 33%
Target sequence (P03206 whole entry, looked up): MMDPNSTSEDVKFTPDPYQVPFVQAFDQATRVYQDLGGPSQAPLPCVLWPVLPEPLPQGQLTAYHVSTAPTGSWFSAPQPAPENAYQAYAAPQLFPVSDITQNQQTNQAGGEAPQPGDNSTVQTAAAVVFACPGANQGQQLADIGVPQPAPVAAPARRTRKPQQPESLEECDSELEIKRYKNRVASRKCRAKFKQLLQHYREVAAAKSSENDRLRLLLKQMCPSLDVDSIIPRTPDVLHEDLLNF
FID counter: fluorescent intercalator displacement, NS3 helicase counter-screen. DNA fluorescent intercalator displacement, fluorescence. inhibition, % at 7.9 µM. 0.17% of 290,000 active; in the data active = inhibition above about 37%;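 note: higher means more ethidium bromide displaced from hairpin DNA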
Large screens that a line does not name were inactive.

CNC[C@H]1Oc2c(NS(=O)(=O)c3ccc(OC)cc3)cccc2C(=O)N([C@H](C)CO)C[C@@H]1C	none (no result: NS3 helicase inh, EBNA-1 inh, ZTA counter, FID counter)
Cc1ccc2nc(N(CCN(C)C)C(=O)c3ccc4ccccc4c3)sc2c1	NR3A LBD binder 12 (no result: FGF22 binding)
COc1cc(C2c3c(-c4cc(C)cc(C)c4O)n[nH]c3C(=O)N2CCCO)cc(OC)c1OC (stereo not given)	NR3A LBD binder 345 (no result: FGF22 binding)
O=C(COC(=O)c1ccc2ncsc2c1)Nc1cccc(Cl)c1	none (no result: NS3 helicase inh, EBNA-1 inh, FID counter)
C[C@H](CO)N1C[C@H](C)[C@H](CN(C)Cc2ccc(C(=O)O)cc2)Oc2ncc(C#CCN(C)C)cc2C1=O	none (no result: NS3 helicase inh, NR3A LBD binder, EBNA-1 inh, ZTA counter, FID counter)
FC(F)(F)C(F)(F)C(F)(F)c1nc2nc(Cl)c(Cl)nc2[nH]1	none (no result: NS3 helicase inh, NR3A LBD binder, EBNA-1 inh, ZTA counter, FID counter)
CNC(=O)C[C@H]1CC[C@H]2[C@@H](COC[C@H](O)CN2C(=O)Nc2cccc(OC)c2)O1	none (no result: NS3 helicase inh, NR3A LBD binder, EBNA-1 inh, ZTA counter, FID counter)
COc1ccccc1NC(=O)/C=C/c1cc([N+](=O)[O-])ccc1OC(F)F	none
COc1ccc(Oc2nc(C(F)(F)F)nc3ccccc23)cc1	NR3A LBD binder 23 (no result: FGF22 binding)
COC(=O)c1sc(NC(=O)/C=C/c2ccccc2Cl)nc1C	NR3A LBD binder 19
O=C(Nc1cccc(O)c1)c1c(O)c2ccccc2[nH]c1=O	NR3A LBD binder 44.4
O=C(/C=C\Nc1ccc2c(c1)OCO2)c1ccc(Cl)s1	FGF22 binding 43
COCCn1c(SCC(=O)Nc2cccc(OC)c2)nnc1-c1ccc(Cl)cc1	none (no result: FGF22 binding)
CCOc1ccc2noc3c2c1C(=O)c1ccccc1-3	none (no result: FGF22 binding)
Cc1ccc(O)c(-c2cc(C(=O)Nc3ccc(S(=O)(=O)Nc4nc(C)cc(C)n4)cc3)[nH]n2)c1	NR3A LBD binder 30 (no result: FGF22 binding)
Cc1noc(C)c1NC(=O)NCC[C@H]1CC[C@@H](NC(=O)c2ccncc2)[C@H](CO)O1	none (no result: NS3 helicase inh, NR3A LBD binder, EBNA-1 inh, ZTA counter, FID counter)
CCN1CCN(c2ccc(NC(=O)CCc3c(C)nc4c(-c5ccccc5)c(C)nn4c3C)cc2)CC1	FID counter 41.0
COc1ccc(/C=N/NC(=O)c2snnc2C)c(OC)c1OC	FGF22 binding 43
CCC(=O)N1CC2(C1)[C@H](c1ccc(-c3ccc(F)cc3)cc1)[C@H](CO)N2C(=O)CC	none (no result: NS3 helicase inh, NR3A LBD binder, EBNA-1 inh, ZTA counter, FID counter)
O=C(COc1ccc(Cl)cc1)Nc1ccc(NC(=O)c2ccco2)cc1	NR3A LBD binder 17.5
COc1ccc(NS(=O)(=O)c2ccc3nc(COc4cccc5ccccc45)[nH]c3c2)cc1	NR3A LBD binder 17.1 (no result: FGF22 binding)
COc1cc(/C=C2\C(=N)N3N=C(C)SC3=NC2=O)cc(Cl)c1OCCOc1ccc(NC(C)=O)cc1	none
O=C(OCC(=O)N1CCC(Cc2ccccc2)CC1)c1ccccc1O	FGF22 binding 43 (no result: NS3 helicase inh, EBNA-1 inh, ZTA counter, FID counter)
CNC[C@H]1Oc2ncc(-c3ccccc3C)cc2C(=O)N([C@H](C)CO)C[C@H]1C	none (no result: NS3 helicase inh, NR3A LBD binder, EBNA-1 inh, ZTA counter, FID counter)
Cc1ccccc1Cn1c(=O)n(-c2ccccc2)c(=O)c2ccc(C(=O)NCc3ccco3)cc21	none (no result: NR3A LBD binder)
CCOc1ccc(C(=O)Nc2cc(NC(=O)c3ccc(OCC)c(Cl)c3)cc(C(=O)O)c2)cc1Cl	NR3A LBD binder 23 (no result: EBNA-1 inh, ZTA counter)
O=C(c1ccco1)N(CCC(c1ccccc1)c1ccco1)Cc1ccco1 (stereo not given)	none (no result: FGF22 binding)
Cc1ccccc1OCC(=O)NC(=S)Nc1cccc2cc(O)ccc12	NR3A LBD binder 19.5
Cc1nc2c(C)cccc2cc1C(=O)N/N=C/c1cccnc1	NR3A LBD binder 14
N#C/C(=C/c1cccs1)c1nc2ccccc2[nH]1	NR3A LBD binder 15 (no result: FGF22 binding)
COc1cc(-c2ccc(Nc3ccccc3C(=O)O)c(OC)c2)ccc1Nc1ccccc1C(=O)O	NR3A LBD binder 38 (no result: EBNA-1 inh, ZTA counter)
COCC#Cc1ccc2c(c1)O[C@@H](CN(C)C(=O)c1ccccc1)[C@H](C)CN([C@H](C)CO)S2(=O)=O	none (no result: NS3 helicase inh, NR3A LBD binder, EBNA-1 inh, ZTA counter, FID counter)
Cc1noc(C)c1S(=O)(=O)Nc1ccc2c(c1)C(=O)N([C@@H](C)CO)C[C@@H](C)[C@@H](CN(C)C(=O)CCC(F)(F)F)OCCCC[C@@H](C)O2	none (no result: NS3 helicase inh, NR3A LBD binder, EBNA-1 inh, ZTA counter, FID counter)
COc1ccc(NC(=O)C(CC(=O)O)Cc2ccccc2)cc1 (stereo not given)	none (no result: FGF22 binding)
O=C(NCC1CCCO1)C1CCN(C2CCN(Cc3ccco3)CC2)CC1 (stereo not given)	FGF22 binding 43.6

Source: PubChem BioAssay (several laboratories)
